Screens (PubChem BioAssay)
Apaf1 activ = activators of human Apaf-1 apoptosome, primary screen, biochemical, DEVD-Rh110 fluorescence, uHTS | Apaf-1 apoptosome caspase-3 activation; stronger effect = lower value | activity change, negative = activation, % at 20 µM | hit rate 0.31% among 330,000;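 active = activity change at or below -40% at 20 µM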
Target sequence (O14727 whole entry, looked up): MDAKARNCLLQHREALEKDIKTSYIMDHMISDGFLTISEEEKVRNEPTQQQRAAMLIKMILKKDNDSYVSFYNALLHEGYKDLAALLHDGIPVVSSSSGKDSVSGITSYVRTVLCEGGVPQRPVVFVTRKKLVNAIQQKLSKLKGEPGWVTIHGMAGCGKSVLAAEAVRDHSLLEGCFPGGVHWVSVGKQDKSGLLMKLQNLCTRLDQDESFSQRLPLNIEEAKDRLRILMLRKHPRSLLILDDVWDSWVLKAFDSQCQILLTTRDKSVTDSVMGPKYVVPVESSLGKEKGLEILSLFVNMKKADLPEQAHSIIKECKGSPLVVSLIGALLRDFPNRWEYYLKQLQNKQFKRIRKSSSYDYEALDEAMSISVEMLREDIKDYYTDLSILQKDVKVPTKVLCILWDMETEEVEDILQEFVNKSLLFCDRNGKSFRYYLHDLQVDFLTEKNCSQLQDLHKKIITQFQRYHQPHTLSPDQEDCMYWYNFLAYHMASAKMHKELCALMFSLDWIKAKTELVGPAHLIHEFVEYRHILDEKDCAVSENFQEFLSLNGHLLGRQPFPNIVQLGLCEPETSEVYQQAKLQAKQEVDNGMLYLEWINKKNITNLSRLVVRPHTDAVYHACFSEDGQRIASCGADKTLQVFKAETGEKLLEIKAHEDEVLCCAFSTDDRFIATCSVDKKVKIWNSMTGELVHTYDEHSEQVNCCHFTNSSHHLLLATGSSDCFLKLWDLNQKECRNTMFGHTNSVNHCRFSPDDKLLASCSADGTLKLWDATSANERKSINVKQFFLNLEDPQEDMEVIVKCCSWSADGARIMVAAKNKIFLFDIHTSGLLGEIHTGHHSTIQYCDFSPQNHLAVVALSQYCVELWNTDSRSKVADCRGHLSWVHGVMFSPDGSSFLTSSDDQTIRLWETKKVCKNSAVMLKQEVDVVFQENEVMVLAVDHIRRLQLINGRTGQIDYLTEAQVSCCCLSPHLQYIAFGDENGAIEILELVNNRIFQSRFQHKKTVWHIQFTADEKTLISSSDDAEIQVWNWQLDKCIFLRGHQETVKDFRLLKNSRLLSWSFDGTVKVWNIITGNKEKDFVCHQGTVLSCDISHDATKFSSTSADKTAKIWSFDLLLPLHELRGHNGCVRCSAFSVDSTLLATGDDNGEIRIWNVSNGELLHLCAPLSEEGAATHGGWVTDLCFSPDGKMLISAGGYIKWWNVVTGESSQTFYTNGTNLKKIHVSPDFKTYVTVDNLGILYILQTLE
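Schedule: 30 min preincubation, 50 min reaction, room temperature / System: biochemical Apaf-1 apoptosome reconstitution / Medium: 20 mM HEPES pH 7.5 with CHAPS, BSA / Evaluation: Caspase-3 cleavage activity downstream of Apaf-1 activation / Detection: Caspase-3-released Rh110 fluorescence, 540 nm emission, 480 nm excitation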
Rh110 act interf = Rh110 fluorescence interference by putative Apaf-1 activators, confirmation, artefact control for Apaf-1 activator project, biochemical, 20 µM | AID 504616, 2011 | 980 tested, under 10 active | fluorescence interference (activity change), % at 20 µM, hits read low | shares compounds with Apaf1 activ | quenched caspase reaction, Ex480/Em540;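 active = mean activity change at or below -40% when tested at 20 µM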
Apaf-1 act conf2 = Apaf-1 activators, single-dose retest, confirmation, biochemical, fluorescence, DEVD-Rh110, 20 µM; shares compounds with Apaf1 activ; reconstituted apoptosome caspase-3 activity; stronger effect = lower value; activity change, negative = activation, % at 20 µM; hit rate 5% among 980; AID 504617, 2011;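 active = mean activity change at or below -40%, meaning activation of 40% or more, at 20 µM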
* marks the source's active call; other numbers are inactive results; / = no result shown. These entries were drawn from the full list.

SMILES | Apaf1 activ | Rh110 act interf | Apaf-1 act conf2
CCN1CCN(c2ccc(S(=O)(=O)N3CCCCC3)cc2NC(=O)/C=C/c2cc(OC)ccc2OC)CC1 | 45.5 | / | /
COc1cccc(-c2cc(C(F)(F)F)n3nc(N)nc3n2)c1 | -44.3* | -10.6 | 10.0
Cn1c(C(=O)NCCN2CCCCCC2)cc2c(=O)n(C)c3ccccc3c21 | 43.0 | / | /
O=C1NCC(c2ccccc2)C1C(=O)N/N=C\c1ccc(-c2cccc(Cl)c2Cl)o1 (stereo not given) | 40.0 | / | /
c1ccc(C2(CN3CCNC[C@H]3Cc3cccc4ccccc34)CC2)cc1 | 53.0 | / | /
CCCCc1c(C)c(C#N)c2[nH]c3ccccc3n2c1=O | 45.3 | / | /
CCOC(=O)C1CCN(c2cc3c(cc2NC(=O)c2ccccc2OCC)n(C)c(=O)n3C)CC1 | 40.4 | / | /
CN1CCN(c2ccccc2NC(=O)c2ccc(-c3ccc(Cl)c(Cl)c3)o2)CC1 | 46.0 | / | /
CCCC(=O)N1c2ccccc2[C@@H](N(C(C)=O)c2ccccc2)C[C@H]1C | -55.4* | -0.5 | 12.4
C/C(=N\Nc1ccc([N+](=O)[O-])cc1)c1ccc(C#N)cc1 | -44.0* | 6.1 | 1.6
O=C1NCCCC2c3cc(O)c4ccccc4c3OC12N1CCCCC1 (stereo not given) | 93.0 | / | /
Cc1cc2cc(CNS(=O)(=O)c3ccccc3)ccc2n1C | 60.9 | / | /
CCOC(=O)c1ccc(N=c2sc(C(=O)OC)cc(=O)n2CCCN2CCOCC2)cc1 | 2.5 | / | /
Cc1cc(C)nc(NS(=O)(=O)c2ccc(N)cc2)n1 | -2.8 | / | /
CC1=NN(c2ccc(C(F)(F)F)cn2)C(=O)C1 | 62.0 | / | /
Oc1cc(NCCN2CCOCC2)cc2cccnc12 | 92.3 | / | /
O=C(O)CCN1C(=O)/C(=C2\C(=O)N(Cc3ccccc3Cl)c3ccccc32)SC1=S | -120.8* | -0.8 | -30.8
CCC(C)Nc1ccc(NC(C)CC)cc1 (stereo not given) | 42.7 | / | /
O=C(CCCC(=O)OCC(Cl)=C(Cl)Cl)Nc1ccccc1F | -61.3* | -1.7 | 3.9
COc1cccc(N2CCN(CC(=O)Nc3ccccc3C(=O)NCCc3ccccc3)CC2)c1 | 49.5 | / | /
CCCCCc1cc(=O)oc2c(C(CCN(CC)CC)c3ccc(OC)cc3)c(OC)cc(OC)c12 (stereo not given) | 60.6 | / | /
C/C(=N\NC(=O)Cn1ccc(C(F)(F)F)n1)c1ccc2c(c1)OCO2 | -134.3* | 1.3 | -0.1
CCCN(CC(=O)Nc1ccccc1C)C(=O)C1CCCN(C(=O)c2ccc(Cl)cc2)C1 (stereo not given) | 48.4 | / | /
CCCCCCSc1ccc(-c2nc3ccc(C)cn3c2NCc2ccccc2)cc1OC | 41.5 | / | /
S=c1nc(-c2ccc(Cl)cc2)[nH][nH]1 | -396.0* | 8.3 | 13.8
SMILES | Apaf1 activ | Rh110 act interf | Apaf-1 act conf2
Cc1ccccc1Cn1cc(/C=N/n2cnnc2)c2ccccc21 | -56.8* | 1.3 | 10.6
CCn1c(SCC(=O)N/N=C/C=C\c2ccco2)nc2ccccc21 | 46.9 | / | /
COc1ccc2cc1Oc1ccc(cc1)CC1c3c(cc(OC)c4c3Oc3cc5c(cc3O4)CCNC5C2)CCN1C (stereo not given) | 41.1 | / | /
Cn1c(=O)oc2cc(S(=O)(=O)Nc3ccccc3O)ccc21 | -46.2* | 9.7 | 14.3
O=C(O)c1ccc2nc(-c3ccco3)c(-c3ccco3)nc2c1 | 61.7 | / | /
COc1cccc(-c2nnc(SC(C(=O)c3c[nH]c4ccccc34)c3ccccc3)n2C)c1 (stereo not given) | 42.9 | / | /
CC(=O)[C@@H]1[C@@H]2C(=O)N(c3ccc(F)c(Cl)c3)C(=O)[C@@H]2C2c3ccccc3C=CN21 (stereo not given in full) | 71.9 | / | /
Cc1ccc(SC2=C(Sc3ccc(C)cc3)C(=O)c3ccccc3C2=O)cc1 | 64.3 | / | /
COC(=O)NCc1ccc(Cl)c(Cl)c1 | -70.7* | -2.7 | -2.5
Nc1ccc2nc(-c3cccc(-c4nc5ccc(N)cc5[nH]4)n3)[nH]c2c1 | 40.2 | / | /
CC(=O)N(/N=C1\Sc2ccccc2C1=O)c1cccc(C)c1 | 85.8 | / | /
O=C(NCCOc1nc(N2CCCCC2)nc(N2CCCCC2)n1)Nc1ccccc1 | 40.9 | / | /
O=C(O)CC(NC(=O)c1sc2ccccc2c1Cl)c1ccc(OC2CCCC2)cc1 (stereo not given) | 44.4 | / | /
Oc1ccc(N=Cc2ccc(-c3cccs3)s2)cc1 | 95.8 | / | /
Cc1c(N=Cc2cc3c(cc2[N+](=O)[O-])OCO3)cccc1[N+](=O)[O-] | 43.6 | / | /
